Assay results published in ChEMBL document CHEMBL5653613 (Mol Cancer Ther, 2013).
Calls of active or inactive are those of the source. No cut-off for these calls is given here.

How the values were obtained:
MCF7 [1] = test: Induction of apoptosis in human MCF7 cells assessed as rate of apoptotic cell death at 5 umol/L by annexin V/PI staining based flow cytometry relative to control; assay type: functional; details: dose 5 µmol/L; at 5 µM
[2] = (§1) Effect on methotrexate resistance in human T47D cells with compound-induced polyploidy assessed as change in methotrexate-induced cytotoxicity by measuring increase in methotrexate IC50 at 5 umol/L preincubated for 72 hrs followed by compound washout and subsequent methotrexate treatment for 72 hrs by MTS assay; assay type: functional, cell-based
ZR-75-1 [3] = test: Induction of polyploidy in human ZR-75-1 cells assessed as cells with 2N chromosome contents at 5 uM incubated for 48 hrs by PI staining based flow cytometry (reference value: 48); assay type: functional
T47D [4] = test: Inhibition of cell growth of human T47D cells at 5 uM; assay type: functional, cell-based; details: time <= 48.0 hrs, TDE = time-dependent effect
T47D [5] = test: Inhibition of cell proliferation of human T47D cells with RON-/- at 5 umol/L incubated for 72 hrs followed by media replacement without compound measured upto 10 days by microscopic analysis; assay type: functional, cell-based; details: dose 5.0 µmol/L
T47D [6] = test: Induction of polyploidy in human T47D cells assessed as cells with 8N chromosome contents at 5 uM incubated for 72 hrs by PI staining based flow cytometry (reference value: 0); assay type: functional
T47D [7] = test: Induction of polyploidy in human T47D cells assessed as cells with 4N chromosome contents at 5 uM incubated for 72 hrs by PI staining based flow cytometry (reference value: 35); assay type: functional
ZR-75-1 [8] = test: Induction of polyploidy in human ZR-75-1 cells at 5 uM incubated for 72 hrs by microscopic analysis; assay type: functional, cell-based
Procedure, shortened: (§2)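 Cells stained with Hema-3 and photographed under a light microscope with CCD camera. Polyploid cells scored as percent of the population.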

ZR-75-1 [9] = test: Induction of polyploidy in human ZR-75-1 cells assessed as cells with 2N chromosome contents at 5 uM incubated for 72 hrs by PI staining based flow cytometry (reference value: 48); assay type: functional
ZR-75-1 [10] = test: Induction of polyploidy in human ZR-75-1 cells assessed as cells with 16N chromosome contents at 5 uM incubated for 72 hrs by PI staining based flow cytometry (reference value: 0); assay type: functional
T47D [11] = test: Induction of polyploidy in human T47D cells assessed as cells with 2N chromosome contents at 5 uM incubated for 72 hrs by PI staining based flow cytometry (reference value: 48); assay type: functional
[12] = Effect on cisplatin resistance in human T47D cells with compound-induced polyploidy assessed as change in cisplatin-induced cytotoxicity by measuring increase in cisplatin IC50 at 5 umol/L preincubated for 72 hrs followed by compound washout and subsequent cisplatin treatment for 72 hrs by MTS assay; assay type: functional, cell-based
ZR-75-1 [13] = test: Induction of polyploidy in human ZR-75-1 cells with RON-/- at 5 umol/L incubated for 72 hrs followed by media replacement without compound measured upto 10 days by microscopic analysis; assay type: functional, cell-based; details: dose 5.0 µmol/L
ZR-75-1 [14] = test: Induction of apoptosis in human ZR-75-1 cells assessed as early cells at 5 umol/L incubated for 3 days by Annexin V/PI staining based flow cytometry (reference value: 0.5 %); assay type: functional; details: dose 5 µmol/L; time 3 day; at 5 µM
T-47D (Homo sapiens) = test: Disruption of microtubule dynamics in human T-47D cells at 5 umol/L incubated upto 72 hrs by immunofluorescence staining based analysis; details: dose 5.0 µmol/L
ZR-75-1 [15] = test: Induction of polyploidy in human ZR-75-1 cells at 10 umol/L incubated for 72 hrs by microscopic analysis relative to control; assay type: functional; details: dose 10 µmol/L, at 10 µM; procedure, shortened: as §2
ZR-75-1 [16] = test: Induction of polyploidy in human ZR-75-1 cells assessed as cells with 4N chromosome contents at 5 uM incubated for 24 hrs by PI staining based flow cytometry (reference value: 35); assay type: functional
[17] = as §1, with “paclitaxel” for “methotrexate”, “ZR-75-1” for “T47D”, “paclitaxel-induced” for “methotrexate-induced”; assay type: functional, cell-based
T47D [18] = test: Induction of apoptosis in human T47D cells assessed as necrotic cells at 5 umol/L incubated for 3 days by Annexin V/PI staining based flow cytometry (reference value: 0.6 %); assay type: functional; details: dose 5 µmol/L; time 3 day; at 5 µM
T47D [19] = test: Induction of cell cycle arrest at telophase in human T47D cells at 5 umol/L preincubated for 24 hrs followed by extensive compound washout and subsequent culturing in compound-free media measured upto 120 mins by immunofluorescence staining based analysis; assay type: functional; details: dose 5.0 µmol/L
Procedure, shortened: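 T-47D cells were treated at 37°C with 5 µmol/L for 24 h, washed extensively, then cultured in DMEM with 10% FBS for 30, 60 and 120 min. α- and γ-tubulin were detected by immunofluorescence with DAPI, imaged at 400×. The control was a 24 h preincubation with 5 µmol/L RO-3306. One of 2 experiments.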

T47D [20] = test: Induction of polyploidy in human T47D cells assessed as cells with 8N chromosome contents at 5 uM incubated for 48 hrs by PI staining based flow cytometry (reference value: 0); assay type: functional
MCF7 [21] = test: Induction of polyploidy in human MCF7 cells assessed as cells with 4N chromosome contents at 5 uM incubated for 48 hrs by PI staining based flow cytometry (reference value: 36); assay type: functional
T47D [22] = test: Disruption of microtubule dynamics in human T47D cells assessed as lack of metaphase equatorial alignment at 5 umol/L incubated for 24 hrs by immunofluorescence staining based analysis; assay type: functional, cell-based; details: dose 5.0 µmol/L
Procedure, shortened: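 T-47D cells (1 × 10^6/dish) in RPMI-1640 with 5% FBS were treated with or without 5 µmol/L for 24, 48 and 72 h. Cells were fixed in cold acetone and stained with mouse anti-α-tubulin or anti-γ-tubulin, then an FITC anti-mouse IgG secondary, plus DAPI. Fluorescence microscopy, 200× magnification.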

[23] = as §1, with “ZR-75-1” for “T47D”; assay type: functional, cell-based
Procedure, shortened: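 Cells were first given the inducing compound for 72 h in 100-mm dishes. Polyploid cells were collected, washed and replated at 5,000 cells/well, with untreated cells at the same density as control. Methotrexate was added over a concentration range for 72 h, in triplicate. Viability was read by MTS assay and the IC50 calculated; 1 of 3 experiments shown.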

ZR-75-1 [24] = test: Induction of apoptosis in human ZR-75-1 cells assessed as necrotic cells at 5 umol/L incubated for 3 days by Annexin V/PI staining based flow cytometry (reference value: 0.7 %); assay type: functional; details: dose 5 µmol/L; time 3 day; at 5 µM
T47D [25] = test: Induction of cell death of human T47D cells with RON-/- at 5 umol/L incubated for 72 hrs followed by media replacement without compound measured upto 10 days by microscopic analysis; assay type: functional, cell-based; details: dose 5.0 µmol/L
T47D [26] = test: Induction of polyploidy in human T47D cells at 5 umol/L incubated for 72 hrs by microscopic analysis relative to control; assay type: functional; details: dose 5 µmol/L, at 5 µM; procedure, shortened: as §2
MCF7 [27] = test: Induction of polyploidy in human MCF7 cells assessed as cells with 4N chromosome contents at 5 uM incubated for 24 hrs by PI staining based flow cytometry (reference value: 36); assay type: functional
MCF7 [28] = test: Induction of polyploidy in human MCF7 cells assessed as cells with 16N chromosome contents at 5 uM incubated for 72 hrs by PI staining based flow cytometry (reference value: 0); assay type: functional
ZR-75-1 [29] = test: Induction of polyploidy in human ZR-75-1 cells assessed as cells with 8N chromosome contents at 5 uM incubated for 72 hrs by PI staining based flow cytometry (reference value: 0); assay type: functional

Compound `CCOc1ccn(-c2ccc(F)cc2)c(=O)c1C(=O)Nc1ccc(Oc2ccnc(N)c2Cl)c(F)c1` [BMS-777607] has an Activity (MCF7 [1]) of 2.2%, an IC50 [2] of 585 nM and an Activity (ZR-75-1 [3]) of 4.5. For the same compound, the inhibition (T47D [4]) was “Tde”, the inhibition (T47D [5]) was “inactive” and the Activity (T47D [6]) was 21. The Activity (T47D [7]) was 20, the Activity (ZR-75-1 [8]) was “Active” and the Activity (ZR-75-1 [9]) was 5. For the same compound, the Activity (ZR-75-1 [10]) was 32, the Activity (T47D [11]) was 7.5 and the IC50 [12] was 9.1 nM. The Activity (ZR-75-1 [13]) was “Active”, the Activity (ZR-75-1 [14]) was 2.3% and the Activity (T-47D (Homo sapiens)) was “Active”. It also gave an Activity (ZR-75-1 [15]) of 88%, an Activity (ZR-75-1 [16]) of 45.5 and an IC50 [17] of 20.8 nM. For the same compound, the Activity (T47D [18]) was 2.4%, the Activity (T47D [19]) was “Active” and the Activity (T47D [20]) was 23. The Activity (MCF7 [21]) was 38, the Activity (T47D [22]) was “Active” and the IC50 [23] was 430 nM. The Activity (ZR-75-1 [24]) was 1.8%, the Activity (T47D [25]) was “inactive” and the Activity (T47D [26]) was 78%. The Activity (MCF7 [27]) was 45.5, the Activity (MCF7 [28]) was 0 and the Activity (ZR-75-1 [29]) was 20.
